Assay outcomes from PubChem BioAssay.
Most compounds without a hit are left out; they make up all but 3.7% or so of the library.
KCNQ1 inh: human KCNQ1 channel inhibition. CHO-K1 KCNQ1, FluxOR thallium flux fluorescence; active compounds read high. B-score at 10 µM. 1.3% of 310,000 active. AID 2642;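 active = compounds whose thallium flux B-score, printed positive for inhibition, exceeds three library SD while starting fluorescence stays within three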;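 note: channel opened by potassium depolarization with thallium stimulus after 20 min compound exposure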
Kir21 inh: blocks the mouse Kir2.1 inward-rectifier potassium channel | 0.85% of 310,000 active | HEK293-Kir2.1, FluxOR thallium flux fluorescence; active compounds read low | P35561 | B-score at 10 µM;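 active = fluorescence ratio B-score at or below minus 3 SD of library scores, with starting-brightness B-score within 2 SD, cut at about -4.2 in these data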;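 note: channel flux triggered by added potassium and thallium sulfate stimulus; B-score of peak minus minimum fluorescence over baseline after thallium stimulus; more negative B-score means stronger Kir2.1 block with less thallium influx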
KCNQ1 act: potentiates or activates the human KCNQ1 potassium channel | 0.35% of 310,000 active | B-score at 10 µM | P51787 | CHO-K1 KCNQ1, thallium flux FluxOR fluorescence; active compounds read high;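 active = fluorescence ratio B-score, a plate-corrected score, at least three library SD, with initial intensity B-score within 5 SD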
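System: CHO-K1 cells stably expressing KCNQ1 / Medium: assay buffer for compound exposure, DMSO matched across wells / Reagent: thallium- and potassium-containing depolarizing buffer / Compound: one concentration, matched DMSO / Incubation: 20 min compound pretreatment at room temperature / Measured by: kinetic FluxOR fluorescence, 10 s baseline plus 110 s post-stimulus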
hERG protect: shields human hERG channel from block by proarrhythmic agents | CHO-hERG, FluxOR thallium flux, dofetilide IC70 present | activation (rescue from dofetilide block), less the hit threshold, % at 10 µM | 0.51% of 310,000 active;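 active = activation above the mean of controls blocked by dofetilide plus 5 SD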;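 note: thallium influx through hERG after potassium depolarization seen as dye fluorescence rise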
Target sequence (Q12809 whole entry, looked up): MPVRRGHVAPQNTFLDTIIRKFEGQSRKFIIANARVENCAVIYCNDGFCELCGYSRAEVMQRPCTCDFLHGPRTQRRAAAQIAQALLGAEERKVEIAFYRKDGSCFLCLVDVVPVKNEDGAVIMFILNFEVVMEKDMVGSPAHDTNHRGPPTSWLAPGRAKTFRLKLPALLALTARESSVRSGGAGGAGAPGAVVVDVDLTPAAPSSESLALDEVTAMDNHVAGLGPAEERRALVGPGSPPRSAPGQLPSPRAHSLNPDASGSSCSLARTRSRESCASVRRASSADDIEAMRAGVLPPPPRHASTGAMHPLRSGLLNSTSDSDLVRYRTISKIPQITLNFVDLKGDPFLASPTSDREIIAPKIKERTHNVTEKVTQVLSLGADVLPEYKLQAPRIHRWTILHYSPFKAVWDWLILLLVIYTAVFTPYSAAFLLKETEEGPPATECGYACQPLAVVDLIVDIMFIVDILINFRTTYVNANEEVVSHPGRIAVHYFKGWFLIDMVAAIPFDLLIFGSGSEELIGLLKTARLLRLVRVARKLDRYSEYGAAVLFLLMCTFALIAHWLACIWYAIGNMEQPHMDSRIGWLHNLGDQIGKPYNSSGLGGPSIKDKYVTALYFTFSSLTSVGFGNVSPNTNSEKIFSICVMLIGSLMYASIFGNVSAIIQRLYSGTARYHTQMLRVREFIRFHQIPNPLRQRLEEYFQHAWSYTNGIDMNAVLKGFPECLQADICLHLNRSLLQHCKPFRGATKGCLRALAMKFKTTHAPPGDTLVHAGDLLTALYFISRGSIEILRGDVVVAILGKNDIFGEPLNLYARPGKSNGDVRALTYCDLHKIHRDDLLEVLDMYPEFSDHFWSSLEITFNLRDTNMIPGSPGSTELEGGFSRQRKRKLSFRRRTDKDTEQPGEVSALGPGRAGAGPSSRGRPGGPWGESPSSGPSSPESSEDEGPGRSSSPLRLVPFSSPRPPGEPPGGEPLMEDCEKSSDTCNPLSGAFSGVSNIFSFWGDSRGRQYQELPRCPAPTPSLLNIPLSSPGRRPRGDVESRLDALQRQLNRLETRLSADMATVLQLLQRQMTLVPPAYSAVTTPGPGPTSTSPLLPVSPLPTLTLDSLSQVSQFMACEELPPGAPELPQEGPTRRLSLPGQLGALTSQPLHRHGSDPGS
KCNK9 inh: blocks the human KCNK9 two-pore domain potassium channel. Q9NPC2. HEK293 KCNK9, FluxOR thallium flux fluorescence; active compounds read low. B-score at 10 µM. AID 488922. 1.2% of 310,000 active;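 active = ratio B-score over 3 SD below the library mean, with starting fluorescence within 5 SD of its mean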;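 note: negative B-score means less thallium flux so channel inhibition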
KCNK3 inh: human KCNK3 channel inhibition, primary screen. O14649. CHO-KCNK3 thallium flux, FluxOR fluorescence; active compounds read low. B-score at 10 µM. 0.84% of 340,000 active. AID 602410;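 active = B-score under library mean minus 4 SD, starting fluorescence ratio at most library mean plus 5 SD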;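 note: more negative B-score means stronger inhibition of thallium flux through KCNK3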
KCNK9 block conf: confirmation of human KCNK9 potassium channel inhibitors; shares compounds with KCNK9 inh; HEK293 KCNK9 cells, FluxOR thallium flux fluorescence; inhibition, % at 10 µM; 43% of 4,900 active;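 active = thallium signal inhibited by more than 5 SD of the compound-free buffer control wells, on both duplicate plates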;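 note: 0% = assay buffer control wells without compound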
Kir21 sel: mouse Kir2.1 off-target activity of KCNK9 modulators; 4% of 4,900 active; shares compounds with KCNK9 inh; AID 492993; inhibition, % at 10 µM; Kir2.1 cells, FluxOR thallium flux fluorescence;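 active = thallium signal drop more than 5 SD beyond the mean of the no-compound control wells, seen in both duplicate plates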;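 note: signal is fluorescence rise after thallium addition divided by baseline fluorescence; plate controls were assay buffer only for no effect and full block by chlorpromazine control for full effect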
KCNK9 uninduced: second check of KCNK9 modulator effects in non-induced HEK293 cells | AID 492997 | FluxOR thallium flux | shares compounds with KCNK9 inh | inhibition, % at 10 µM | 40% of 4,900 active;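 active = thallium signal drop beyond 5 SD of the untreated control mean, on both duplicate plates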;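 note: plate controls were buffer only IC0 wells for no effect and SID17386958 at its maximal inhibitory level for full effect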
* marks the source's active call; other numbers are inactive results; i = inactive; · = no result shown.

SMILES | KCNQ1 inh | Kir21 inh | KCNQ1 act | hERG protect | KCNK9 inh | KCNK3 inh | KCNK9 block conf | Kir21 sel | KCNK9 uninduced
COc1cccc(N2CCN(C(=O)c3cc4cc(Cl)ccc4[nH]3)CC2)c1 | i | -0.01 | i | -8.8 | i | i | · | · | ·
COc1ccc(Br)cc1C(=O)Nc1cccc(NC(=O)c2ccco2)c1 | i | 0.01 | i | -21.0 | -17.6* | i | 59.0%* | i | i
O=S(=O)(c1ccc(Cl)s1)N1CCN(CCc2ccccc2)CC1 | i | 0.66 | i | -7.4 | i | i | i | i | i
COc1cccc(/C=C(/C#N)c2ccc(F)cc2)c1OCc1cccc(C(=O)O)c1 | i | -1.9 | i | -3.9 | i | i | · | · | ·
CCOC(=O)CSc1nc(C2CC2)cc(-c2ccc(Cl)cc2)c1C#N | i | -2.15 | i | -3.5 | -9.47* | i | 53.5%* | i | i
O=S(=O)(c1cccc(S(=O)(=O)N2CCCC2)c1)c1cccc(S(=O)(=O)N2CCCC2)c1 | i | -0.01 | i | -8.2 | -9.19* | i | 53.5%* | i | i
CN1CCN(S(=O)(=O)c2cccc(C(=O)Nc3cc(Cl)ccc3N3CCOCC3)c2)CC1 | i | -0.69 | i | -12.1 | i | i | · | · | ·
CCC(=O)NC(=S)Nc1cccc(-c2nc3ncccc3o2)c1 | i | 0 | i | -6.7 | i | i | · | · | ·
CN(Cc1ccccc1)c1nc(N)c([N+](=O)[O-])c(NCc2ccccc2)n1 | i | -4.55* | i | -10.8 | -10.2* | i | 57.0%* | i | 57.0%*
CCSc1nc2ccccc2n1C(=O)c1ccc(S(=O)(=O)N2CCCCCC2)cc1 | i | 1.87 | i | -7.3 | i | i | i | i | i
COc1cccc(CNC(=O)CSCc2cnn(-c3ccccc3)c2-n2cccc2)c1OC | i | -2 | i | -17.9 | i | i | i | 31.0%* | i
O=S(=O)(c1cccc(F)c1)N1CCN(Cc2ccc3c(c2)OCO3)CC1 | i | 1.67 | i | -10.4 | i | i | i | i | i
O=c1[nH]c(C(F)(F)C(F)(F)C(F)(F)F)no1 | · | · | · | · | · | i | · | · | ·
O=C(NCCN1CCOCC1)c1cc(-c2ccc(Br)cc2)on1 | i | 1.27 | i | -9.6 | -11.9* | i | i | i | i
COc1cc(/C=N/O)cc(Br)c1OC | i | 4.96 | i | -6.9 | i | i | · | · | ·
CCn1c(C(=O)N2CCc3ccccc3C2)cc2sccc21 | i | -0.23 | i | -10.7 | i | i | i | i | i
Cc1c(C)c(C)c(C(=O)c2ccc(NC(=O)c3ccccc3C(=O)O)cc2)c(C)c1C | i | 1.34 | i | -11.7 | i | i | i | i | i
Cc1[nH][nH]c(=O)c1C(c1ccc(-c2ccc(Cl)c(Cl)c2)o1)c1c(C)[nH][nH]c1=O | i | -3.61 | 10* | -8.3 | i | i | i | i | i
C/C(=N\N1CCN(c2ccc(Cl)cc2)CC1)c1cccc([N+](=O)[O-])c1 | i | 1.21 | i | -1.3 | -10.6* | i | 43.5%* | i | 30.0%*
CC(C)CCN(CCC(C)C)CC(O)Cn1c2ccccc2c(=O)c2ccccc21 (stereo not given) | i | -1.67 | i | -4.9 | -8.11* | i | 42.5%* | i | 27.5%*
COc1ccccc1NC(=O)c1ccccc1N(Cc1ccccc1)S(C)(=O)=O | i | -0.99 | i | -12.7 | i | i | · | · | ·
CCOC(=O)c1cc2c(ccn2C)n1CC(=O)N(C)C | i | 0.57 | i | -11.2 | i | i | · | · | ·
COc1cccc(C2Oc3ccccc3C3CC(c4cccs4)=NN32)c1 (stereo not given) | i | -0.03 | i | -9.3 | -12.3* | i | 60.5%* | i | i
CCCCOC(=O)Cn1c(-c2ccccc2)nc2ccccc2c1=O | i | 1.21 | i | -6.8 | -11.4* | i | 56.5%* | i | 52.0%*
CC(=O)NNC(=S)NC(=O)c1cccc([N+](=O)[O-])c1 | i | 0.48 | i | -6.0 | i | i | · | · | ·
SMILES | KCNQ1 inh | Kir21 inh | KCNQ1 act | hERG protect | KCNK9 inh | KCNK3 inh | KCNK9 block conf | Kir21 sel | KCNK9 uninduced
Cc1ccc(C(=O)NC(C(=O)OCc2cn3cc(Cl)ccc3n2)C(C)C)cc1 (stereo not given) | · | · | · | · | · | i | · | · | ·
COc1ccc(C(C[N+](=O)[O-])c2c(-c3ccccc3)cc3ccccn23)cc1OC (stereo not given) | i | -0.06 | i | -16.3 | i | i | · | · | ·
Cc1ccc(C(=O)N2CCCC(N3CCN(c4ccccc4F)CC3)C2)s1 (stereo not given) | i | -0.35 | i | -9.1 | i | i | i | i | i
CCOc1cc(CNCCSc2nnnn2C)cc(Br)c1OCc1ccccc1F | i | 0.04 | i | -20.5 | -9.46* | i | i | i | 31.5%*
CC(=O)Nc1ccc(Oc2cc(NC(C)=O)cc([N+](=O)[O-])c2)cc1 | i | -0.22 | i | -4.7 | i | i | · | · | ·
CCOC(=O)Cc1cnc(NC(=O)CSc2nc(C)cc(C)n2)s1 | i | 2 | i | -17.0 | i | i | i | i | i
CCCCNC(=O)c1onc(CSc2cc(C)cc(C)c2)c1C(=O)NCCCC | i | 0.41 | i | -7.3 | i | i | i | i | i
C=CCN(CC=C)CCOc1cc(C)ccc1[N+](=O)[O-] | i | 0.51 | i | -8.0 | i | i | i | i | i
Cc1ccc(NC(=O)COC(=O)CCc2nc3ccccc3c(=O)[nH]2)cc1Cl | i | -1.14 | i | -20.5 | i | i | · | · | ·
Cc1cc(C)cc(OCC(=O)O/N=C(\N)c2ccccc2Cl)c1 | i | 0.92 | i | -5.8 | i | i | i | i | i
O=C(c1cc2cc(F)ccc2[nH]1)N1CCN(c2cccc(Cl)c2)CC1 | i | -0.92 | i | -6.2 | i | i | i | i | i
COc1ccc(C(=O)Nc2c3c(nn2-c2ccc(Cl)cc2)CS(=O)(=O)C3)cc1 | i | 0 | i | -6.8 | i | i | · | · | ·
O=c1c2c(ncn2C2CCCC2)n(Cc2ccccc2)c(=O)n1CCOc1ccccc1 | i | -1.36 | i | -1.5 | i | i | i | i | i
O=C(OCc1ccc(Cl)cc1)c1ccccc1C(=O)c1ccccc1 | i | -2.66 | i | -9.4 | -11.9* | i | 52.5%* | 33.5%* | 49.0%*
Cc1nnc(SCC(=O)Nc2sc3c(c2C(=O)c2ccccc2)CCCC3)s1 | i | -2.05 | i | -7.8 | i | i | i | i | i
c1ccc(Cc2noc(CN3CCCN(C4Cc5ccccc5C4)CC3)n2)cc1 | i | 0 | i | -17.4 | i | i | · | · | ·
Cc1ccc(S(=O)(=O)n2c(C)nc3ccccc32)cc1 | i | -1.37 | i | -1.1 | i | i | · | · | ·
